Data set [1] in a line: Partition coefficient by standard shake-flask techniquesat 37 C, using octanol and cyclohexane. Type of data set: physicochemical. The gist of the method: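 Shake-flask partitioning at 37 °C. About 1 mg of compound dissolved in 4.5 mL 0.05 M PIPES, pH 6.5. Aqueous aliquot shaken 2 h with an equal volume of octanol (H-bonding) or cyclohexane (non-H-bonding), then centrifuged. Both phases assayed by HPLC. Delta log P is derived from the octanol and cyclohexane log D values. Mean of at least two determinations.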

The target in data set [2] is T1, Endothelin receptor type B (Homo sapiens, UniProt P24530).
T1 sequence (P24530 whole entry): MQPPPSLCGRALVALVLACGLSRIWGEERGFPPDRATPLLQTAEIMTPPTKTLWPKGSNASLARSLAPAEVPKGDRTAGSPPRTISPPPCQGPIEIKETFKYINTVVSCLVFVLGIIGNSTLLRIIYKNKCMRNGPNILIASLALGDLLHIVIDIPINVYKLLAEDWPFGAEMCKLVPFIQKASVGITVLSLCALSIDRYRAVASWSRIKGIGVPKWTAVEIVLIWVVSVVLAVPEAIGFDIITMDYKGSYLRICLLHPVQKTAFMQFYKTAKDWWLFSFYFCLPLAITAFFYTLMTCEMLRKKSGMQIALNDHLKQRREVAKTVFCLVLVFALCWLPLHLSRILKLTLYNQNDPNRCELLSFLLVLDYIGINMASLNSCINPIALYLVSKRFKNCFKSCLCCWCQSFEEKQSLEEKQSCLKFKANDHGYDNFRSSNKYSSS
Kind of data set: Inhibitory activity was evaluated against human Endothelin B receptor. The gist of the method:
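Human ETA or ETB receptors expressed in CHO cells. Binding inhibition tested at 11 concentrations from 10⁻¹⁰ to 10⁻⁵ M, in duplicate. IC50 is the mean of at least 2 measurements (n = 2).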

Another data set addresses T2, Endothelin-1 receptor (Homo sapiens, UniProt P25101).
T2 sequence (P25101 whole entry): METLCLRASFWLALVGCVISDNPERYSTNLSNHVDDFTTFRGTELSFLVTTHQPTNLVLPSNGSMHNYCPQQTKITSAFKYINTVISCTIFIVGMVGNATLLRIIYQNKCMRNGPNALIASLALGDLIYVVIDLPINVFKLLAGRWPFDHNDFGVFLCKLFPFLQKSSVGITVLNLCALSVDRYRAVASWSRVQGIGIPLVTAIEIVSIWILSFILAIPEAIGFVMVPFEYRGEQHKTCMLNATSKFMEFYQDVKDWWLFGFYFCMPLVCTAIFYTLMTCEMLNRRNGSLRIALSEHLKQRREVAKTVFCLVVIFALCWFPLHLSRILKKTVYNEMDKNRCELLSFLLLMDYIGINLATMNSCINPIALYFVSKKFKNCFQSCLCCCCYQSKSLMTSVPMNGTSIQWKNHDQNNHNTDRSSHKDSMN
Kind of data set: Inhibitory activity was evaluated against human Endothelin A receptor. The gist of the method:
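Human ETA or ETB receptors expressed in CHO cells. Binding inhibition tested at 11 concentrations from 10⁻¹⁰ to 10⁻⁵ M, in duplicate.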

Data set [3] can be described thus: Total absorption was estimated by area under curve (AUC) after intraduodenal administration in rat. The settings on record: in vivo, id. Also on record: concentration or dose not given beside the values.
Another data set is described as follows: logD (pH 6.5). The note with it: buffer.
The nature of data set [4]: Oral bioavailability of compound at a dose of 10 mg/kg was determined in rat. Type of data set: ADME, organism-based. The note with it: in vivo. The gist of the method:
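Male Sprague-Dawley rats, n = 4 per group. 10 mg/kg given by gavage or as a slow iv bolus into the jugular vein, 10 mg/mL in ethanol–propylene glycol–D5W (20:30:50) with 1 equiv NaOH. Tail-vein plasma sampled up to 12 h and assayed by HPLC after extraction. F is the dose-corrected ratio of oral to iv AUC0–∞.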

Take `Cc1[nH]c([C@@H](Cc2cn(C)c3ccccc23)NC(=O)[C@@H](CC(=O)NC2CCCCC2)CC(C)C)nc1C(=O)O`: in data set [1], the “delta Log P” value is listed as more than 6.2. Further, the IC50 (commonly the concentration needed to halve the response being measured) was more than 100 µM in data set [2] and 0.029 µM against Endothelin-1 receptor. In addition, the AUC (as a rule, concentration integrated over time) in data set [3] is 81.7 ng·h/mL.
Regarding `Cc1oc([C@@H](Cc2cn(C)c3ccccc23)NC(=O)[C@H](CC(C)C)NC(=O)N(C)C2CCCCC2)nc1C(=O)O`, the “delta Log P” value in data set [1] is 4.05. Moreover, the figures for the IC50 (in data set [2]; on Endothelin-1 receptor) were more than 100 µM and 0.025 µM, respectively. For the same molecule, the AUC in data set [3] is 833 ng·h/mL.
For the molecule `Cc1[nH]c([C@@H](Cc2cn(C)c3ccccc23)NC(=O)[C@H](CC(C)C)NC(=O)NC2CCCCC2)nc1C(=O)O`, the “delta Log P” value in data set [1] was found to be 5.92. Besides, the IC50 in data set [2] came out at 34 µM; against Endothelin-1 receptor, 0.011 µM. The AUC in data set [3] is 4.33 ng·h/mL.
On the same counts, the results for `Cc1[nH]c([C@@H](Cc2cn(C)c3ccccc23)NC(=O)[C@H](CC(C)C)NC(=O)N(C)C2CCCCC2)nc1C(=O)O` are 5.4, 20 µM, 0.0018 µM and 103 ng·h/mL.
On the same counts, the results for `Cc1[nH]c([C@@H](Cc2cn(C)c3ccccc23)NC(=O)[C@H](CC(C)C)NC(=O)OC2CCCCC2)nc1C(=O)O` are more than 6.2, more than 100 µM, 0.076 µM and 168 ng·h/mL.
On the same counts, the results for `Cc1oc([C@@H](Cc2cn(C)c3ccccc23)NC(=O)[C@H](CC(C)C)NC(=O)NC2CCCCC2)nc1C(=O)O` are more than 6.1, more than 100 µM, 0.22 µM and 193 ng·h/mL.
Turning to `COc1cccc(Oc2c(NS(=O)(=O)c3ccc(C(C)(C)C)cc3)ncnc2OCCO)c1`, the “delta Log P” value in data set [1] was determined as 2.37. Also, the logD (as a rule, lipophilicity at a set pH, counting ionised and neutral species) in “logD (pH 6.5)” was found to be 1.98.
In the case of `Cc1oc([C@@H](Cc2cn(C)c3ccccc23)NC(=O)[C@@H](CC(=O)NC2CCCCC2)CC(C)C)nc1C(=O)O`, the “delta Log P” value in data set [1] is given as 3.82. For the same molecule, the IC50 in data set [2] is more than 100 µM; against Endothelin-1 receptor it was 0.31 µM. Moreover, the AUC in data set [3] is 292 ng·h/mL.
As for `Cc1[nH]c([C@@H](Cc2cn(C)c3ccccc23)NC(=O)[C@H](CC(C)C)N(C)C(=O)NC2CCCCC2)nc1C(=O)O`, the “delta Log P” value in data set [1] is recorded as more than 6. Besides, the IC50 in data set [2] was more than 100 µM; on Endothelin-1 receptor, 0.022 µM. For the same molecule, the AUC in data set [3] was 247 ng·h/mL.
In the case of `Cc1[nH]c([C@@H](Cc2cn(C)c3ccccc23)NC(=O)[C@H](CC(C)C)OC(=O)NC2CCCCC2)nc1C(=O)O`, the “delta Log P” value in data set [1] is recorded as more than 6.1. Also, the figures for the IC50 (in data set [2]; at Endothelin-1 receptor) were 54 µM and 0.0093 µM, respectively. Besides, the AUC in data set [3] is 347 ng·h/mL.
For `Cn1c(=O)c2[nH]cnc2n(C)c1=O.O` [THEOPHYLLINE], the “delta Log P” value in data set [1] is reported as 1.53. The molecule also gave a logD in the data set “logD (pH 6.5)” of -0.12.
Regarding `Cc1oc([C@@H](Cc2cn(C)c3ccccc23)NC(=O)[C@H](CC(C)C)NC(=O)CC2CCCCC2)nc1C(=O)O`, in data set [1], the “delta Log P” value is given as 3.78. In data set [2], this molecule registered an IC50 of more than 100 µM.
Consider `CCCN(Cc1ccc(-c2ccccc2-c2nnn[nH]2)cc1)c1ncccc1C(=O)O`, for which the “delta Log P” value in data set [1] was found to be 2.45. In addition, the logD in “logD (pH 6.5)” was -0.85.
As to `Cc1oc([C@@H](Cc2cn(C)c3ccccc23)NC(=O)[C@H](CC(C)C)N(C)C(=O)NC2CCCCC2)nc1C(=O)O`, in data set [1], the “delta Log P” value is given as 4.59. Moreover, the IC50 in data set [2] is more than 100 µM; against Endothelin-1 receptor, 0.45 µM. In addition, in data set [3], the AUC was 983 ng·h/mL.
The like results for `Cc1oc([C@@H](Cc2cn(C)c3ccccc23)NC(=O)[C@H](CC(C)C)OC(=O)NC2CCCCC2)nc1C(=O)O` were, in that order, 4.04, 48 µM, 0.021 µM and 815 ng·h/mL.
With `Cc1oc([C@@H](Cc2cn(C)c3ccccc23)NC(=O)[C@H](CC(C)C)NC(=O)OC2CCCCC2)nc1C(=O)O`, in data set [1], the “delta Log P” value was determined as 4.66. For the same molecule, the figures for the IC50 (in data set [2]; at Endothelin-1 receptor) were more than 100 µM and 0.041 µM, respectively. Besides, the AUC in data set [3] is 1360 ng·h/mL.
Turning to `Cc1[nH]c([C@@H](Cc2cn(C)c3ccccc23)NC(=O)[C@H](CC(C)C)NC(=O)CC2CCCCC2)nc1C(=O)O`, the “delta Log P” value in data set [1] is listed as 5.66. The values for the IC50 (in data set [2]; against Endothelin-1 receptor) were more than 90 µM and 0.47 µM, respectively.
In the case of `Cc1oc([C@@H](Cc2cn(C)c3ccccc23)NC(=O)[C@H](CC(C)C)OC(=O)N(C)C2CCCCC2)nc1C(=O)O`, in data set [1], the “delta Log P” value was 3.82. Further, the bioavailability (commonly the share of a dose that reaches the circulation, judged against a reference dose that is usually intravenous) in data set [4] worked out at 13.5%. For the same molecule, the IC50 in data set [2] stood at 90 µM; on Endothelin-1 receptor it was 0.0046 µM. Further, the AUC in data set [3] was 1840 ng·h/mL.
On to `Cc1oc([C@@H](Cc2cn(C)c3ccccc23)NC(=O)[C@H](CC(C)C)OC(=O)OC2CCCCC2)nc1C(=O)O`, for which, in data set [1], the “delta Log P” value worked out at 3.71. In addition, the IC50 is 79 µM in data set [2] and 0.017 µM on Endothelin-1 receptor. Moreover, in data set [3], the AUC was 1760 ng·h/mL.

The values are drawn from ChEMBL document CHEMBL1129499, “Azole endothelin antagonists. 3. Using delta log P as a tool to improve absorption” (J Med Chem, 1996).
